Reference: ChEMBL document CHEMBL1250432, “Pteridine-sulfonamide conjugates as dual inhibitors of carbonic anhydrases and dihydrofolate reductase with potential antitumor activity” (Bioorg Med Chem, 2010)
Active and inactive are the calls of the source. No cut-off for these calls is given here.

These molecules were tested on PC-3 (assay: Antiproliferative activity against human PC3 cells after 72 hrs by MTT assay). Settings: PC-3, 72 h.
Assay type: functional, cell-based
In short: (§1)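 A549 (ATCC) and PC3 cells kept in RPMI-1640 with 10% heat-inactivated FBS, 2 mM glutamine and 1 mM sodium pyruvate at 37 °C in humidified 5% CO2. Seeded at about 5000 cells/well and exposed continuously for 72 h to a range of inhibitor concentrations, with MTX as control. Viability read by MTT assay; IC50 reported.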

| Structure (SMILES) | IC50 |
| --- | --- |
| Nc1nc(N)c2nc(CNc3ccc(C(=O)NCCc4ccc(S(=O)(=O)O)cc4)cc3)cnc2n1 | 500 µM |
| Nc1nc(N)c2nc(CNCCc3ccc(S(=O)(=O)O)cc3)cnc2n1 | 460 µM |
| CN(Cc1cnc2nc(N)nc(N)c2n1)c1ccc(C(=O)NCCc2ccc(S(N)(=O)=O)cc2)cc1 | 500 µM |
| Nc1nc(N)c2nc(CNCCc3ccc(S(N)(=O)=O)cc3)cnc2n1 | 300 µM |
| Nc1nc(N)c2nc(CNc3ccc(S(N)(=O)=O)cc3)cnc2n1 | 550 µM |

Next, values leading:

| IC50 | Structure (SMILES) |
| --- | --- |
| 500 µM | Nc1nc(N)c2nc(CNc3ccc(S(=O)(=O)O)cc3)cnc2n1 |
| 400 µM | Nc1nc(N)c2nc(CNc3ccc(C(=O)NCCc4ccc(S(N)(=O)=O)cc4)cc3)cnc2n1 |
| 0.001 µM | CN(Cc1cnc2nc(N)nc(N)c2n1)c1ccc(C(=O)N[C@@H](CCC(=O)O)C(=O)O)cc1 [METHOTREXATE] |

The molecules below were run on A549 (assay: Antiproliferative activity against human A549 cells after 72 hrs by MTT assay). Settings: A549, 72 h.
Assay type: functional, cell-based
In short: as §1

| IC50 | Structure (SMILES) |
| --- | --- |
| 2000 µM | Nc1nc(N)c2nc(CNc3ccc(C(=O)NCCc4ccc(S(N)(=O)=O)cc4)cc3)cnc2n1 |
| 0.005 µM | CN(Cc1cnc2nc(N)nc(N)c2n1)c1ccc(C(=O)N[C@@H](CCC(=O)O)C(=O)O)cc1 [METHOTREXATE] |

What follows are molecules tested against Carbonic anhydrase 9 (Homo sapiens, UniProt Q16790) (assay: Inhibition of human recombinant carbonic anhydrase 9 after 15 mins by stopped flow CO2 hydration assay). Settings: not given.

| Structure (SMILES) | Ki |
| --- | --- |
| Nc1nc(N)c2nc(CNc3ccc(C(=O)NCCc4ccc(S(=O)(=O)O)cc4)cc3)cnc2n1 | > 1 µM |
| Nc1nc(N)c2nc(CNCCc3ccc(S(=O)(=O)O)cc3)cnc2n1 | > 1 µM |
| CN(Cc1cnc2nc(N)nc(N)c2n1)c1ccc(C(=O)NCCc2ccc(S(N)(=O)=O)cc2)cc1 | 0.0037 µM |
| Nc1nc(N)c2nc(CNc3ccc(S(N)(=O)=O)cc3)cnc2n1 | 0.0021 µM |

The remaining lines, values ahead:

| Ki | Structure (SMILES) |
| --- | --- |
| > 1 µM | Nc1nc(N)c2nc(CNc3ccc(S(=O)(=O)O)cc3)cnc2n1 |
| 0.0025 µM | Nc1nc(N)c2nc(CNc3ccc(C(=O)NCCc4ccc(S(N)(=O)=O)cc4)cc3)cnc2n1 |

Each molecule was assayed against Dihydrofolate reductase (Lactobacillus casei) (UniProt P00381) (assay: Inhibition of Lactobacillus casei DHFR at 0.5 mM by spectrophotometric analysis). Settings: Lacticaseibacillus casei.
In short: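 L. casei DHFR activity followed spectrophotometrically as the fall in absorbance at 340 nm from NADPH oxidation, with and without inhibitor, at 30 °C. Inhibitor tested at 0.5 mM, the highest concentration used.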

Sequence of Dihydrofolate reductase (Lactobacillus casei) (P00381 whole entry): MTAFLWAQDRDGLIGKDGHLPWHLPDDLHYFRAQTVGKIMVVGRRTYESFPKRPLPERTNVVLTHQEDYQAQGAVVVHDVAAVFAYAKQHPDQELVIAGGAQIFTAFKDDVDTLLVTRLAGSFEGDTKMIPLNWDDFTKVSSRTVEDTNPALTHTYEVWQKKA

| inhibition | Structure (SMILES) |
| --- | --- |
| inactive | Nc1nc(N)c2nc(CNCCc3ccc(S(=O)(=O)O)cc3)cnc2n1 |
| inactive | Nc1nc(N)c2nc(CNCCc3ccc(S(N)(=O)=O)cc3)cnc2n1 |

The molecules below were run against Dihydrofolate reductase (Lactobacillus casei, UniProt P00381) (assay: Inhibition of Lactobacillus casei DHFR by spectrophotometric analysis). Settings: not given.
Parameters: species or system Lacticaseibacillus casei

Sequence of Dihydrofolate reductase (P00381 whole entry): as above

| Structure (SMILES) | IC50 |
| --- | --- |
| Nc1nc(N)c2nc(CNc3ccc(C(=O)NCCc4ccc(S(=O)(=O)O)cc4)cc3)cnc2n1 | 1.3 µM |
| CN(Cc1cnc2nc(N)nc(N)c2n1)c1ccc(C(=O)NCCc2ccc(S(N)(=O)=O)cc2)cc1 | 1.8 µM |
| Nc1nc(N)c2nc(CNc3ccc(S(N)(=O)=O)cc3)cnc2n1 | 2.5 µM |

More lines, now with the values ahead:

| IC50 | Structure (SMILES) |
| --- | --- |
| 2 µM | Nc1nc(N)c2nc(CNc3ccc(S(=O)(=O)O)cc3)cnc2n1 |
| 20 µM | Nc1nc(N)c2nc(CNc3ccc(C(=O)NCCc4ccc(S(N)(=O)=O)cc4)cc3)cnc2n1 |
